The sample as a whole holds a higher share of hits than the screen did.
T cruzi intra: inhibitors of intracellular Trypanosoma cruzi | activity score (inhibition), % at 5.01 µM | intracellular Trypanosoma cruzi in host cells, plate reader | 4.9% of 22,000 active | AID 651903; in the data active = activity score above about 55%;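 note: parasites and compound incubated about four days before reading; 0% = median of neutral control wells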
A1 apoptosis 2: blocks A1, raising caspase activity | 24,000 tested, under 10 active | caspase activation, % (test concentration not listed) | AID 2465 | MEF A1-2A-BIM cells, caspase-Glo luminescence, 3 h; percent of clofoctol response, DMSO zero; in the data active = caspase activation above about 5.9%
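system = A1-2A-BIM-expressing MEF cells | quantity = 2500 MEF cells/well | dosing = 50 nL compound per well, pinned | schedule = overnight cell settling, then 3 h compound exposure, 37 °C | signal = luminescence from DEVD-luciferin Caspase-Glo reagent, 1:1 in 50 mM HEPES, 1 h RT | read-out = Caspase-3/7 activation, seen as rise in luminescence signal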
INS-1E rescue: rescue of cytokine-induced death in INS-1E beta cells; INS-1E cytokine-induced death, ATP luminescence, 48 h; normalised: neutral wells 0, positive control 100; protection from cytokine-induced ATP loss, % at 10 µM; 0.1% of 20,000 active; AID 488910;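 active = mean replicate protection from cytokine-induced ATP loss at least 50% and at least 75% of replicates each reaching 50%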
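Test system: INS-1E rat cells | Quantity: 8000 cells per well | Medium: Phenol-red-free RPMI with 5% fetal bovine serum | Reagent: Cytokine cocktail of IFN-γ, TNF-α and IL-1β | Doses: One compound concentration, pin transfer | Timing: 48 h co-treatment, 10 min post-lysis read | Technique: Luminescent ATP assay (CellTiter-Glo)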
An asterisk follows results filed as active.

How did C[C@H]1CN([C@@H](C)CO)C(=O)Cc2cc(NS(=O)(=O)c3ccc(Cl)cc3)ccc2O[C@H]1CN(C)S(=O)(=O)c1ccccc1 do in these assays?
T cruzi intra: -2; INS-1E rescue: 7

How did C[C@H](CO)N1C[C@H](C)[C@@H](CN(C)Cc2ccccc2)Oc2ccc(NC(=O)Nc3ccc4c(c3)OCO4)cc2CC1=O do in these assays?
A1 apoptosis 2: -1

How did COc1ccc(S(=O)(=O)Nc2ccc3c(c2)CC(=O)N([C@H](C)CO)C[C@@H](C)[C@H](CN(C)Cc2ccc4c(c2)OCO4)O3)cc1 do in these assays?
T cruzi intra: 66*; INS-1E rescue: 3

Results for C[C@@H]1CCCCO[C@H](CN(C)C(=O)CCC(F)(F)F)[C@H](C)CN([C@@H](C)CO)C(=O)c2cc(NC(=O)c3ccncc3)ccc2O1 ?
A1 apoptosis 2: 1

How did C[C@H](CO)N1C[C@H](C)[C@H](CN(C)Cc2ccc(-c3ccccc3)cc2)Oc2ccc(NC(=O)C3CCCCC3)cc2CC1=O do in these assays?
T cruzi intra: 67*; INS-1E rescue: -41

Results for C[C@@H]1CN([C@H](C)CO)C(=O)c2cc(NS(=O)(=O)c3ccc(F)cc3)ccc2O[C@@H](C)CCCCO[C@H]1CN(C)Cc1ccc(C(F)(F)F)cc1 ?
A1 apoptosis 2: 2

What do the screens show for `CC(C)(C)/C=N/NC(=O)CCCCCCC(=O)O`?
T cruzi intra: -8; INS-1E rescue: -8

Results for C[C@H]1CN([C@@H](C)CO)C(=O)Cc2cc(NC(=O)Cc3ccccc3)ccc2O[C@@H]1CN(C)Cc1ccc(Oc2ccccc2)cc1 ?
T cruzi intra: 63*; INS-1E rescue: -30

Results for C[C@@H]1CN([C@H](C)CO)C(=O)Cc2cc(NC(=O)Nc3ccc(C(F)(F)F)cc3)ccc2O[C@H]1CN(C)C(=O)Nc1ccc(C(F)(F)F)cc1 ?
T cruzi intra: -15; A1 apoptosis 2: 0; INS-1E rescue: -30

Results for O=C(N/N=C/c1cc(O)ccc1[N+](=O)[O-])c1ccccc1O ?
T cruzi intra: 2; A1 apoptosis 2: -4; INS-1E rescue: -38

How did COc1ccc(S(=O)(=O)Nc2ccc3c(c2)CC(=O)N([C@H](C)CO)C[C@H](C)[C@@H](CN(C)S(=O)(=O)c2cccs2)O3)cc1 do in these assays?
A1 apoptosis 2: 0

Results for O=C(NO)c1ccc(C(=O)N/N=C/c2ccc(-c3ccccc3)c(F)c2)cc1 ?
A1 apoptosis 2: -1

What do the screens show for `C[C@@H]1CCCCO[C@H](CN(C)Cc2ccc(C(F)(F)F)cc2)[C@H](C)CN([C@@H](C)CO)C(=O)c2cc(NS(=O)(=O)c3cn(C)cn3)ccc2O1`?
A1 apoptosis 2: -1

What do the screens show for `C[C@H](CO)N1C[C@H](C)[C@@H](CN(C)Cc2ccc3c(c2)OCO3)Oc2ccc(NC(=O)C3CCCCC3)cc2CC1=O`?
A1 apoptosis 2: 0

What do the screens show for `C[C@@H]1CN([C@H](C)CO)C(=O)c2cc(NC(=O)Cc3cn(C)c4ccccc34)ccc2O[C@@H]1CN(C)C(=O)Nc1ccc(C(F)(F)F)cc1`?
T cruzi intra: 81*; INS-1E rescue: -18

What do the screens show for `C[C@H](CO)N1C[C@H](C)[C@H](CN(C)C(=O)Nc2ccc(C(F)(F)F)cc2)Oc2ccc(NC(=O)Nc3ccc(C(F)(F)F)cc3)cc2C1=O`?
T cruzi intra: 74*; INS-1E rescue: -20

Results for C[C@H](CO)N1C[C@H](C)[C@H](CN(C)S(=O)(=O)c2ccccc2)Oc2ncc(-c3cccc(F)c3)cc2C1=O ?
T cruzi intra: 34

What do the screens show for `COC(=O)CCCCCCC(=O)N/N=C/c1sccc1C`?
T cruzi intra: -9; A1 apoptosis 2: 1; INS-1E rescue: 3

Results for C[C@H](CO)N1C[C@H](C)[C@H](CN(C)Cc2ccc(Cl)c(Cl)c2)Oc2c(NC(=O)c3ccncc3)cccc2C1=O ?
T cruzi intra: 56*; A1 apoptosis 2: 1; INS-1E rescue: -8

Results for Cc1ccc(F)cc1S(=O)(=O)N[C@@H]1CCN(Cc2ccc(C(F)(F)F)cc2)C1 ?
A1 apoptosis 2: 0

How did O=C(N/N=C/c1cc2ccccc2n1S(=O)(=O)c1ccccc1)c1ccccn1 do in these assays?
T cruzi intra: 31; A1 apoptosis 2: -1; INS-1E rescue: -8

Results for C[C@H](CO)N1C[C@H](C)[C@H](CN(C)C(=O)Nc2ccc(F)cc2)Oc2c(NC(=O)c3ccncc3)cccc2C1=O ?
T cruzi intra: 81*; INS-1E rescue: 2

What do the screens show for `Cc1noc(C)c1S(=O)(=O)Nc1ccc2c(c1)C(=O)N([C@H](C)CO)C[C@H](C)[C@@H](CN(C)C(=O)Nc1ccc(C(F)(F)F)cc1)OCCCC[C@@H](C)O2`?
T cruzi intra: 58*; INS-1E rescue: 2

What do the screens show for `C[C@H](CO)N1C[C@H](C)[C@H](CN(C)Cc2ccc(C(F)(F)F)cc2)Oc2ccc(NC(=O)Cc3cn(C)c4ccccc34)cc2C1=O`?
T cruzi intra: 34; A1 apoptosis 2: -1

Results for C[C@H]1CN([C@@H](C)CO)C(=O)c2cccc(NC(=O)NC3CCCCC3)c2O[C@@H]1CN(C)Cc1ccc(Oc2ccccc2)cc1 ?
T cruzi intra: 49; INS-1E rescue: -21

Results for C[C@H]1CN([C@@H](C)CO)C(=O)Cc2cc(N(C)C)ccc2O[C@@H]1CN(C)Cc1ccc(C(F)(F)F)cc1 ?
T cruzi intra: 74*; A1 apoptosis 2: 1; INS-1E rescue: 2

What do the screens show for `O=C(O)CCCCCCC(=O)N/N=C/c1ccccc1[N+](=O)[O-]`?
T cruzi intra: -3; A1 apoptosis 2: -2; INS-1E rescue: -2

What do the screens show for `CCCCCCC/C=N/NC(=O)CCCCC(=O)NO`?
T cruzi intra: -2; A1 apoptosis 2: 1; INS-1E rescue: -4

How did COCCOC(=O)N1C(=O)[C@@]2(c3ccccc31)[C@H](C(N)=O)[C@H]1C(=O)O[C@H](c3ccccc3)[C@H](c3ccccc3)N1[C@@H]2c1ccc(OCCO)cc1 do in these assays?
A1 apoptosis 2: -1

How did COc1ccc(CN(C)C[C@@H]2Oc3ccc(NS(=O)(=O)c4ccc(F)cc4)cc3CC(=O)N([C@H](C)CO)C[C@H]2C)cc1 do in these assays?
T cruzi intra: 41; INS-1E rescue: -2

How did Cc1ccc(S(=O)(=O)Nc2ccc3c(c2)C(=O)N([C@H](C)CO)C[C@H](C)[C@H](CN(C)Cc2ccc(C(F)(F)F)cc2)OCCCC[C@@H](C)O3)cc1 do in these assays?
T cruzi intra: 66*; INS-1E rescue: -36

Results for Cc1ccc(F)cc1S(=O)(=O)N[C@@H]1CCN(Cc2ccc3c(c2)OCO3)C1 ?
A1 apoptosis 2: -1
